{"source": "paper PMC3515842", "about": "(Journal of medicinal chemistry, 2012)", "key": {"APE1 [1]": {"target": "T1, APE1 (Homo sapiens, UniProt P27695)", "T1 sequence (P27695 whole entry)": "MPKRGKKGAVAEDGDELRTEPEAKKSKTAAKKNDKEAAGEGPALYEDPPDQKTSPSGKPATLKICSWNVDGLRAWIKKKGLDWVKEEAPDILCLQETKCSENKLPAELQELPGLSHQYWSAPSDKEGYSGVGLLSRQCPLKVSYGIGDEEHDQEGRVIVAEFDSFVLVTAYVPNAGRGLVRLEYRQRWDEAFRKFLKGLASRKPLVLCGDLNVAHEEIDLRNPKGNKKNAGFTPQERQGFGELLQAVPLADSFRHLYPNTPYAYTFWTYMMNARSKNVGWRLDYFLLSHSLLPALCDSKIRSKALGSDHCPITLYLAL", "experiment": "fluorescence-based qHTS assay of APE1 endonuclease activity", "type": "biochemical", "settings": "for less activity than the corresponding amide analog (4): relative to 4"}, "[2]": {"target": "total AP site incision activity of HeLa whole cell extract (APE1) (Homo sapiens, UniProt P27695)", "sequence (P27695 whole entry)": "as above", "experiment": "HeLa whole cell extract incision assay", "type": "biochemical", "settings": "for inhibition at 100 µM: read-out: inhibition of the incision activity of HeLa extracts"}, "APE1-DNA complex": {"target": "APE1-DNA complex (Homo sapiens, UniProt P27695)", "sequence (P27695 whole entry, one chain of several)": "as the sequence (P27695 whole entry) above", "experiment": "electrophoretic mobility shift assay", "type": "binding", "settings": "protein pre-treated with 30 µM inhibitor", "outline": "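Recombinant wild-type APE1 (10 ng, ~28 nM) was preincubated 10 min on ice with test compound (1, 3, 10, 30, 100 µM) or 1% DMSO. 32P AP-DNA (100 fmol, 10 nM) was added for 5 min on ice. Complex and free DNA were separated on native 8% PAGE (2 h, 120 V); percent DNA bound was read by phosphorimager.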"}, "HeLa cells": {"tested_on": "HeLa cells", "experiment": "MMS and TMZ potentiation / HeLa cell viability assay", "type": "cell-based, human", "settings": "for IC50: Homo sapiens, read-out: 50% reduction in cell viability as a single agent; for IC50 / concentration of optimal synergy with MMS and TMZ: 24 h; for potentiation of cytotoxic effects of MMS and TMZ / concentration of optimal synergy with MMS and TMZ: MMS 0.4 mM or TMZ 1 mM", "outline": "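HeLa cells in DMEM with 10% FBS, seeded at 6K/well and left overnight to attach. Medium was then replaced with fresh medium holding serial dilutions of test compound (5–30 µM), with or without MMS (0.4 mM) or TMZ (1 mM), for 24 h. Viability was read by CellTiter Glo luminescence after 30 min at room temperature, as percent of DMSO control, normalized to 100% per alkylating agent without compound.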"}, "Caco-2 permeability": {"experiment": "Caco-2 permeability", "type": "in vitro ADME", "settings": "human, Caco-2, pH 7.4"}, "[3]": {"experiment": "in vivo PK analysis, IP administration", "settings": "IP 30 mg/kg, CD1 mice, 24 hour observation"}, "APE1 [4]": {"target": "T1, APE1", "experiment": "enzyme kinetic studies of APE1 incision", "type": "biochemical", "settings": "for KM increase: 5, 10 or 20 µM inhibitor; for mode of inhibition: Lineweaver-Burk analysis; for kcat decrease: only at the high inhibitor concentration"}, "CYP3A4": {"target": "CYP3A4 (Homo sapiens, UniProt P08684)", "sequence (P08684 whole entry, species assumed)": "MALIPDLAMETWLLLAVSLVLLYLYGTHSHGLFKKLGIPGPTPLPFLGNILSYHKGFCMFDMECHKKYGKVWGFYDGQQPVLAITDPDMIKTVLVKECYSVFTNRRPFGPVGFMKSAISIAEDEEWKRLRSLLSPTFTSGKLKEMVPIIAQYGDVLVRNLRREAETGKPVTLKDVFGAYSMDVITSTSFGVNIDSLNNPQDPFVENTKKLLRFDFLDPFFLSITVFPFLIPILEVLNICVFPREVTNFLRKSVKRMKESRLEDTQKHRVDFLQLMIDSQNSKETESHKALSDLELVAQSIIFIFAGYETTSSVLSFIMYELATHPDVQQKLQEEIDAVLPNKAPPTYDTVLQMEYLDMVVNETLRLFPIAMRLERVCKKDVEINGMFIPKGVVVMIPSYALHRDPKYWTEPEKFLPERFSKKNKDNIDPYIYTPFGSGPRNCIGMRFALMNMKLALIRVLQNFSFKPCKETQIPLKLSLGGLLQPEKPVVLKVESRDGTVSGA", "experiment": "CYP3A4 inhibition", "type": "in vitro ADME"}}}
{"compound": "CC(=O)Nc1sc2c(c1-c1nc3ccccc3s1)CCSC2", "note": "[Compound 48]", "values": [{"measurement": "activity against APE1 in the qHTS assay, in words", "setting": "APE1 [1]", "value": "still active against APE1, albeit only at the highest concentration"}]}
{"compound": "CC(=O)Nc1sc2c(c1-c1cc3ccccc3o1)CCNC2", "note": "[Compound 17]", "values": [{"measurement": "activity against APE1 in the qHTS assay, in words", "setting": "APE1 [1]", "value": "greatly diminished activity"}]}
{"compound": "CC(=O)Nc1sc2c(c1-c1nc3ccccc3s1)CCOC2", "note": "[Compound 47]", "values": [{"measurement": "activity against APE1 in the qHTS assay, in words", "setting": "APE1 [1]", "value": "still active against APE1, albeit only at the highest concentration"}]}
{"compound": "Cc1noc(Nc2sc3c(c2-c2nc4ccccc4s2)CCNC3)n1", "note": "[Compound 46]", "values": [{"measurement": "activity against APE1 in the qHTS assay, in words", "setting": "APE1 [1]", "value": "modest activity"}, {"measurement": "less activity than the corresponding amide analog (4)", "setting": "APE1 [1]", "value": "approximately 8 fold"}]}
{"compound": "CC(=O)Nc1sc2c(c1-c1nc3ccccc3s1)CCNC2", "note": "[Compound 4]", "values": [{"measurement": "inhibition at 100 µM", "setting": "[2]", "value": "~100", "unit": "%"}]}
{"compound": "O=C(CCc1ccccc1)Nc1sc2c(c1-c1nc3ccccc3s1)CCNC2", "note": "[Compound 30]", "values": [{"measurement": "activity against APE1 in the qHTS assay, in words", "setting": "APE1 [1]", "value": "inactive"}]}
{"compound": "CC(=O)Nc1sc2c(c1-c1cc3ccccc3s1)CCNC2", "note": "[Compound 15]", "values": [{"measurement": "activity against APE1 in the qHTS assay, in words", "setting": "APE1 [1]", "value": "greatly diminished activity"}]}
{"compound": "O=C(O)c1sc2c(c1-c1nc3ccccc3s1)CCNC2", "note": "[Compound 42]", "values": [{"measurement": "activity against APE1 in the qHTS assay, in words", "setting": "APE1 [1]", "value": "complete loss of activity"}]}
{"compound": "CC(=O)Nc1sc2c(c1-c1ccco1)CCNC2", "note": "[Compound 13]", "values": [{"measurement": "activity against APE1 in the qHTS assay, in words", "setting": "APE1 [1]", "value": "greatly diminished activity"}]}
{"compound": "CC(=O)Nc1sc2c(c1-c1nc3ccccc3s1)CCN(C(C)=O)C2", "note": "[Compound 8]", "values": [{"measurement": "activity against APE1 in the qHTS assay, in words", "setting": "APE1 [1]", "value": "significant loss of activity"}]}
{"compound": "CC(=O)Nc1sc2c(c1-c1nc(-c3ccccc3)cs1)CCN(C(C)C)C2", "note": "[Compound 24]", "values": [{"measurement": "activity against APE1 in the qHTS assay, in words", "setting": "APE1 [1]", "value": "activity comparable to the lead compound"}]}
{"compound": "CC(=O)Nc1sc2c(c1-c1nc3ccccc3o1)CCN(C(C)C)C2", "note": "[Compound 23]", "values": [{"measurement": "loss in activity", "setting": "APE1 [1]; relative to lead compound 3", "value": 10, "unit": "fold"}]}
{"compound": "CC(=O)Nc1sc2cnccc2c1-c1nc2ccccc2s1", "note": "[Compound 50]", "values": [{"measurement": "activity against APE1 in the qHTS assay, in words", "setting": "APE1 [1]", "value": "completely inactive"}]}
{"compound": "CC(=O)Nc1sc2c(c1-c1nc3ccccc3s1)CNC2", "note": "[Compound 52, N-(3-(benzo[d]thiazol-2-yl)-5,6-dihydro-4H-thieno[2,3-c]pyrrol-2-yl)acetamide]", "values": [{"measurement": "APE1-DNA binary complex", "setting": "APE1-DNA complex", "value": "essentially absent"}, {"measurement": "IC50", "setting": "HeLa cells", "value": "~30", "unit": "µM"}, {"measurement": "potentiation of cytotoxic effects of MMS and TMZ", "setting": "HeLa cells", "value": "greatly potentiated"}, {"measurement": "concentration of optimal synergy with MMS and TMZ", "setting": "HeLa cells", "value": "10 to 15", "unit": "µM"}, {"measurement": "Papp", "setting": "Caco-2 permeability", "value": 680, "unit": "×10⁻⁶ cm/s"}, {"measurement": "IC50", "setting": "APE1 [1]", "value": 3.1, "unit": "µM"}, {"measurement": "tolerability", "setting": "[3]", "value": "well tolerated by the animals, with no adverse effects noted"}, {"measurement": "KM increase", "setting": "APE1 [4]", "value": "up to 10 fold"}, {"measurement": "mode of inhibition", "setting": "APE1 [4]", "value": "competitive inhibitors"}, {"measurement": "kcat decrease", "setting": "APE1 [4]", "value": "less than 6 fold"}, {"measurement": "inhibition of HeLa whole cell extract AP site incision", "setting": "[2]; 10 µM inhibitor", "value": "almost complete inhibition"}, {"measurement": "inhibition at 100 µM", "setting": "[2]", "value": "~100", "unit": "%"}]}
{"compound": "Cc1noc(-c2sc3c(c2-c2nc4ccccc4s2)CCNC3)n1", "note": "[Compound 44]", "values": [{"measurement": "activity against APE1 in the qHTS assay, in words", "setting": "APE1 [1]", "value": "completely inactive"}]}
{"compound": "CC(=O)Nc1sc2c(c1-c1ncco1)CCNC2", "note": "[Compound 19]", "values": [{"measurement": "activity against APE1 in the qHTS assay, in words", "setting": "APE1 [1]", "value": "greatly diminished activity"}]}
{"compound": "CC(=O)Nc1sc2c(c1-c1nccs1)CCNC2", "note": "[Compound 20]", "values": [{"measurement": "activity against APE1 in the qHTS assay, in words", "setting": "APE1 [1]", "value": "greatly diminished activity"}]}
{"compound": "Cc1nnc(Nc2sc3c(c2-c2nc4ccccc4s2)CCNC3)o1", "note": "[Compound 45]", "values": [{"measurement": "activity against APE1 in the qHTS assay, in words", "setting": "APE1 [1]", "value": "modest activity"}, {"measurement": "less activity than the corresponding amide analog (4)", "setting": "APE1 [1]", "value": "approximately 8 fold"}]}
{"compound": "CC(=O)Nc1sc2c(c1-c1cccs1)CCNC2", "note": "[Compound 14]", "values": [{"measurement": "activity against APE1 in the qHTS assay, in words", "setting": "APE1 [1]", "value": "greatly diminished activity"}]}
{"compound": "CC(C)(C)C(=O)Nc1sc2c(c1-c1nc3ccccc3s1)CCNC2", "note": "[Compound 26]", "values": [{"measurement": "activity against APE1 in the qHTS assay, in words", "setting": "APE1 [1]", "value": "inactive"}]}
{"compound": "CC(=O)Nc1sc2c(c1-c1nc3ccccc3s1)CCN(C(C)C)CC2", "note": "[Compound 55]", "values": [{"measurement": "inhibition at 100 µM", "setting": "[2]", "value": "~100", "unit": "%"}]}
{"compound": "Cc1nnc(-c2sc3c(c2-c2nc4ccccc4s2)CCNC3)o1", "note": "[Compound 43]", "values": [{"measurement": "activity against APE1 in the qHTS assay, in words", "setting": "APE1 [1]", "value": "completely inactive"}]}
{"compound": "CC(=O)Nc1sc2c(c1-c1nc3ccccc3s1)CNCC2", "note": "[Compound 53]", "values": [{"measurement": "activity against APE1 in the qHTS assay, in words", "setting": "APE1 [1]", "value": "only modest efficacy"}]}
{"compound": "CC(=O)Nc1sc2c(c1-c1nc3ccccc3s1)CCN(C(C)C)C2", "note": "[Compound 3, N-(3-(benzo[d]thiazol-2-yl)-6-isopropyl-4,5,6,7-tetrahydrothieno[2,3-c]pyridin-2-yl)acetamide]", "values": [{"measurement": "APE1-DNA binary complex", "setting": "APE1-DNA complex", "value": "essentially absent"}, {"measurement": "IC50", "setting": "HeLa cells", "value": "~15", "unit": "µM"}, {"measurement": "potentiation of cytotoxic effects of MMS and TMZ", "setting": "HeLa cells", "value": "greatly potentiated"}, {"measurement": "concentration of optimal synergy with MMS and TMZ", "setting": "HeLa cells", "value": "5 to 10", "unit": "µM"}, {"measurement": "Papp", "setting": "Caco-2 permeability", "value": 500, "unit": "×10⁻⁶ cm/s"}, {"measurement": "tolerability", "setting": "[3]", "value": "well tolerated by the animals, with no adverse effects noted"}, {"measurement": "KM increase", "setting": "APE1 [4]", "value": "≤ 4", "unit": "fold"}, {"measurement": "mode of inhibition", "setting": "APE1 [4]", "value": "competitive inhibitors"}, {"measurement": "kcat decrease", "setting": "APE1 [4]", "value": "less than 6 fold"}, {"measurement": "inhibition at 100 µM", "setting": "[2]", "value": "~100", "unit": "%"}, {"measurement": "CYP3A4 (inh. @ 10 µM)", "setting": "CYP3A4", "value": 53, "unit": "%"}]}
{"compound": "COC(=O)c1sc2c(c1-c1nc3ccccc3s1)CCNC2", "note": "[Compound 41]", "values": [{"measurement": "activity against APE1 in the qHTS assay, in words", "setting": "APE1 [1]", "value": "complete loss of activity"}]}
{"compound": "CC(=O)Nc1sc2c(c1-c1nc3ccccc3s1)CCN(C(=O)OC(C)(C)C)C2", "note": "[Compound 5]", "values": [{"measurement": "activity against APE1 in the qHTS assay, in words", "setting": "APE1 [1]", "value": "significant loss of activity"}]}
